Screening data deposited in PubChem by several laboratories.
MT stabilize HCS: stabilizes microtubules in HeLa cells. HeLa tubulin immunostaining HCS, 24 h; share of cells brighter than vehicle mean+2SD. % tubulin-high responders, % at 10 µM. 200,000 tested, 0.83% active. AID 2205;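 active = plate Z-score above 3 for both tubulin-high and condensed-nucleus cell shares, with cell loss under 80%, at 10 µM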;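 also: anti alpha tubulin signal scored within the nucleus-defined area of each cell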
Ba/F3 V617F tox: loss of viability in JAK2V617F-driven Ba/F3 cells; Ba/F3 EpoR-JAK2V617F viability, ATP luminescence; inhibition, % at 5.6 µM; 220,000 tested, 1.1% active;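 active = inhibition above the campaign mean plus 3 SD over all tested compounds, cut at about 24% in these data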;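 also: cytokine-independent growth of Ba/F3 cells driven by EpoR plus mutant JAK2; 0% = DMSO-treated cells and 100% = JAK inhibitor I control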
APP 5UTR inh: APP translation inhibition; inhibition, % at 2 µM; SH-SY5Y APP 5'UTR-luciferase reporter, luminescence; 190,000 tested, 0.82% active;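 active = inhibition above a set limit, derived from the sample mean plus 3 SD, cut at about 45% in these data; inconclusive = one replicate passes the limit while the other fails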
BaF3 tox: parental Ba/F3 viability inhibition as JAK2V617F counter-screen. CellTiter-Glo ATP luminescence. inhibition, % at 5.6 µM. 220,000 tested, 1.1% active;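 active = inhibition above a per-campaign cutoff, the mean inhibition of all tested compounds plus 3 SD, cut at about 27% in these data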;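 also: 0% = DMSO wells and 100% = JAK Inhibitor I control wells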
bCat nuc transl: modulators of beta-catenin nuclear translocation | HeLa beta-catenin nuclear translocation, immunofluorescence imaging | nuclear translocation activity, % at 5 µM | 190,000 tested, 0.3% active | AID 1665;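 active = nuclear translocation activity above 50% at 5 µM, with a well cell count of 50 or more; inconclusive = wells under 50 cells across six images, flagged as toxic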;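 also: per-cell ratio of nuclear to cytoplasmic median beta-catenin stain intensity; plate controls were DMSO negative control for no effect and GSK-3 inhibitor IX positive control for full effect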
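Test system: HeLa cells, endogenous beta-catenin; Compound: single 5 µM dose plus 0.02–20 µM confirmation series; Times: compound exposure 24 h at 37°C; Signal: fluorescence imaging of beta-catenin antibody stain plus DAPI; Read-out: % activation, nuclear-to-cytoplasmic median beta-catenin signal ratio per cell.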
IEC-6 cytotox: IEC-6 cytotoxicity, counter-screen for KLF5 inhibitors; luminescence viability; AID 1825; 290,000 tested, 0.78% active; inhibition, % at 5 µM; in the data active = inhibition above about 22%;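 also: 0% = plate median of test compound wells and 100% = cytotoxic reference compound wells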
BaF3 tox 2: reduces parental Ba/F3 viability, JAK2V617F counter-screen. shares compounds with Ba/F3 V617F tox. CellTiter-Glo luminescence; cells kept alive by added IL-3. inhibition, % at 5.6 µM. 580 tested, 31% active. AID 1520;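 active = cell growth inhibition above the hit limit set in the earlier mutant JAK2 cell screen, cut at about 27% in these data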;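 also: plate controls were DMSO-treated cells for no effect and JAK Inhibitor I control wells for full effect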
JAK2V617F confrm: Ba/F3 EpoR-JAK2V617F viability loss, confirmation | 580 tested, 66% active | AID 1521 | CellTiter-Glo luminescence | inhibition, % at 5.6 µM | shares compounds with Ba/F3 V617F tox;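 active = mean inhibition above the hit cutoff derived in the earlier primary screen, cut at about 25% in these data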;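 also: 0% = DMSO-treated cells and 100% = JAK inhibitor I control wells; higher means lower luminescence from reduced cell ATP and viability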
The depositor's hits bear a star. This is a sample that favours compounds with a hit; in the whole collection about 2.2% have one here.

Screening O=C1C=CCC(/C=C/c2ccccc2)O1 (centres undefined) returned MT stabilize HCS 5, Ba/F3 V617F tox 46*, APP 5UTR inh 31, BaF3 tox 0, IEC-6 cytotox 2, BaF3 tox 2 24 and JAK2V617F confrm 97*.
`O=C(Nc1nnc(/C=C/c2ccccc2)s1)c1ccco1` gave Ba/F3 V617F tox 0, BaF3 tox 4, bCat nuc transl -1 and IEC-6 cytotox 2.
Screening Cc1cc(NC(=O)c2sccc2C)n(-c2nc3ccccc3[nH]2)n1 returned MT stabilize HCS 5, Ba/F3 V617F tox 84*, APP 5UTR inh 8, BaF3 tox 3, bCat nuc transl 0, IEC-6 cytotox -10, BaF3 tox 2 -5 and JAK2V617F confrm -4.
O=C(CCl)N(c1ccc(Cl)cc1)c1c[nH]c2ccccc12 was read as MT stabilize HCS 23, Ba/F3 V617F tox 72*, APP 5UTR inh 18, BaF3 tox 12, bCat nuc transl 0, IEC-6 cytotox 4, BaF3 tox 2 73* and JAK2V617F confrm 99*.
Screening O=C(N/N=C/c1ccccc1)c1ccc(CN2C(=O)c3cccc4cccc2c34)cc1 returned MT stabilize HCS 7, Ba/F3 V617F tox 0, APP 5UTR inh 13, BaF3 tox 10, bCat nuc transl -4 and IEC-6 cytotox 4.
O=C(CN1CCN(CC(=O)Nc2ccccc2Cl)CC1)Nc1ccc(F)c(F)c1 was read as IEC-6 cytotox -6.
COc1ccc(S(=O)(=O)N(CCCN2CCCC2=O)Cc2cc3cc(C)c(C)cc3[nH]c2=O)cc1 was read as MT stabilize HCS 6, Ba/F3 V617F tox -1, APP 5UTR inh -8, BaF3 tox 2, bCat nuc transl -2 and IEC-6 cytotox -1.
CC(=O)C1=C(c2ccc(Br)cc2)C(=O)c2ccccc2C1=O was read as MT stabilize HCS 4, Ba/F3 V617F tox 26*, APP 5UTR inh 68*, BaF3 tox 0, bCat nuc transl 2, IEC-6 cytotox 6, BaF3 tox 2 105* and JAK2V617F confrm 98*.
`c1ccc2c(c1)[nH]c1c3ccccc3sc21` gave Ba/F3 V617F tox -3, BaF3 tox -4, bCat nuc transl 5 and IEC-6 cytotox 7.
`C=CCn1c(Sc2ncc([N+](=O)[O-])s2)n[nH]c1=O` gave Ba/F3 V617F tox 77*, BaF3 tox 25, bCat nuc transl 1, IEC-6 cytotox 11, BaF3 tox 2 -4 and JAK2V617F confrm 9.
`CC(CN1CCCCC1)OC(=O)c1ccc(Cl)cc1` (centres undefined) gave MT stabilize HCS 2, Ba/F3 V617F tox -1, APP 5UTR inh 10, BaF3 tox -2, bCat nuc transl 0 and IEC-6 cytotox 0.
CCCOc1ccc(C(=O)C(CN2CCOCC2)c2ccccc2)cc1 (centres undefined) was read as MT stabilize HCS 2, Ba/F3 V617F tox 46*, APP 5UTR inh 17, BaF3 tox 12, bCat nuc transl inconclusive, IEC-6 cytotox -5, BaF3 tox 2 10 and JAK2V617F confrm 97*.
Screening COc1ccc(C(=O)Nc2cc([N+](=O)[O-])ccc2N2CCCC2)cc1 returned MT stabilize HCS 2, Ba/F3 V617F tox -2, APP 5UTR inh -3, BaF3 tox 1, bCat nuc transl -3 and IEC-6 cytotox -2.
`Cn1c(CNC(=O)CCNC(=O)c2ccccc2F)cc(=O)n(C)c1=O` gave IEC-6 cytotox -8.
O=C(Nc1ccc(N2CCOCC2)cc1)c1ccc(COc2ccccc2)cc1 was read as IEC-6 cytotox 3.
For O=C(NC(NC1CCS(=O)(=O)C1)C(Cl)(Cl)Cl)c1ccc(Br)cc1 (centres undefined) the results were MT stabilize HCS 2, Ba/F3 V617F tox 36*, APP 5UTR inh 12, BaF3 tox 9, bCat nuc transl 1, IEC-6 cytotox 15, BaF3 tox 2 1 and JAK2V617F confrm 24*.
`COc1ccc(-c2nc(C)ncc2-c2csc(C)n2)c(O)c1` gave MT stabilize HCS 1, Ba/F3 V617F tox -2, APP 5UTR inh 15, BaF3 tox 5, bCat nuc transl -2 and IEC-6 cytotox -4.
Screening c1ccc(-c2nnc3sc(CN4CCc5ccccc54)cn23)cc1 returned MT stabilize HCS 4, Ba/F3 V617F tox 35*, APP 5UTR inh -4, BaF3 tox 22, bCat nuc transl 4, IEC-6 cytotox 8, BaF3 tox 2 30* and JAK2V617F confrm 30*.
For CCCCOc1ccccc1C1C(C(=O)OC)=CN(CC)C=C1C(=O)OC the results were MT stabilize HCS 2, Ba/F3 V617F tox 29*, APP 5UTR inh 2, BaF3 tox 26, bCat nuc transl -2, IEC-6 cytotox 13, BaF3 tox 2 30* and JAK2V617F confrm 35*.
For CCCCNC(=O)Nc1nnc(C(C)(C)C)s1 the results were Ba/F3 V617F tox 0, BaF3 tox -1, bCat nuc transl 0 and IEC-6 cytotox 0.
`O=C(CCl)N=c1sccn1Cc1ccccc1Cl` gave Ba/F3 V617F tox 99*, BaF3 tox 11, bCat nuc transl 42, IEC-6 cytotox 100*, BaF3 tox 2 10 and JAK2V617F confrm 99*.
`Cc1cc(Nc2cc(Cl)cc(Cl)c2)nc(N)n1` gave Ba/F3 V617F tox -1, BaF3 tox 6, bCat nuc transl 1 and IEC-6 cytotox 11.
Screening Cc1ccccc1NC(=S)N(Cc1cccnc1)Cc1ccccc1Cl returned MT stabilize HCS 3, Ba/F3 V617F tox 2, APP 5UTR inh -7, BaF3 tox 8, bCat nuc transl -6 and IEC-6 cytotox -1.
For CCc1ccc(NC(=O)c2noc3c2CCc2ccccc2-3)cc1 the results were MT stabilize HCS 1, Ba/F3 V617F tox 61*, APP 5UTR inh -1, BaF3 tox 24, IEC-6 cytotox 3, BaF3 tox 2 -3 and JAK2V617F confrm -13.
For Cc1cccc(Nc2nc(NCc3ccco3)c3ccccc3n2)c1 the results were MT stabilize HCS 2, Ba/F3 V617F tox 33*, APP 5UTR inh 18, BaF3 tox 13, bCat nuc transl -2, IEC-6 cytotox 1, BaF3 tox 2 49* and JAK2V617F confrm 52*.
`O=S(=O)(NCc1ccccc1)c1ccc(-c2cnc(C3CC3)o2)cc1` gave IEC-6 cytotox 18.
For COc1ccccc1N(CC(=O)NCC1CCCO1)C(=O)CNS(=O)(=O)c1ccccc1 (centres undefined) the results were Ba/F3 V617F tox -1, BaF3 tox -5, bCat nuc transl -1 and IEC-6 cytotox 1.
